Laboratory results as given in PubChem BioAssay.
Records with an inconclusive call do not appear.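 Rule for the calls, unless noted: active = RAM network inhibition above 8.4% in each of two replicates, 3 SD over the compound average; inconclusive = above 8.4% inhibition in only one replicate; inactive = 8.4% inhibition or less in each replicate.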

Key:
[1] = S. cerevisiae growth inhibition in permissive medium (OD615), pilot counter-assay for S. cerevisiae lifespan shortening project, permissive growth control (AID 705;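 active = growth inhibition above 25% in both replicates, a cutoff set 3 SD above the mean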); details: OD615, 24 h, at 10 µM, stronger effect = higher value
In short: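 System: S. cerevisiae with engineered DeaD lifespan system. Medium: SC raffinose/galactose permissive medium. Doses: single compound dose of 10 µM, 0.25% DMSO final. Schedule: 24 h exposure, 30 °C. Measured by: OD615 turbidity read. Read-out: growth inhibition.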

[2] = S. cerevisiae growth inhibition in restrictive medium, OD615, pilot screen, restrictive growth control, yeast lifespan reduction project (AID 706;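 active = growth inhibition above a set limit, 3 SD over mean compound inhibition, in both replicates, cut at about 43% in these data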;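 note: modified DeaD lifespan yeast strain shifted to restrictive glucose medium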); details: OD615, 48 h, at 10 µM, stronger effect = higher value
In short: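 Assay system – genetically modified Saccharomyces cerevisiae, DeaD replicative lifespan assay strain · Medium – CSMM-D glucose medium · Doses – 10 µM compound, 0.25% DMSO · Times – 4 h pre-incubation, 48 h exposure at 30 °C · Signal – optical density at 615 nm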

[3] = doxorubicin toxicity protection in MRP-1 cells – H69AR cells, CellTiter-Glo, duplicate, MRP-1 activator project, pilot screen (AID 807;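 active = viability increase at or above a cutoff of the median across tested compounds plus 3 SD, cut at about 8.5% in these data, passing the limit was not always enough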;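 note: compound pretreatment 18-22 h then 72 h combined with doxorubicin; 0% = doxorubicin alone and 100% = vehicle without doxorubicin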); details: H69AR viability with doxorubicin, CellTiter-Glo luminescence; at 10 µM; stronger effect = higher value
[4] = viability of HCT116 without oncogenic beta-catenin – human colon tumor cells, pilot screen (AID 823;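 active = cell viability at or below a set limit in both duplicate runs, the limit being the all-compound median minus 4 SD, cut at about 23% in these data, passing the limit was not always enough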;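 note: 0% = wells killed by 20 µM Hyamine and 100% = untreated DMSO cell wells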); details: HCT116 beta-catenin knockout viability, CellTiter-Glo, 60 h; at 10 µM; stronger effect = lower value
[5] = viability of PTEN-null HCT116 cells – cell-based, HCT116 clonal line, CellTiter-Glo, pilot screen (AID 824;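 active = viability at or below 27.92% in each of two runs, the all-compound median minus 4 SD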;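 note: 0% = 20 µM Hyamine control and 100% = vehicle cell control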); details: HCT116 PTEN-deleted viability, 60 h, at 10 µM, stronger effect = lower value
[6] = RAM pathway blockade in budding yeast – dse1pr::URA3 reporter, 5-FOA selection, pilot screen (AID 869;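 active = inhibition over a set limit, the all-compound mean plus 3 SD, in both replicate runs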;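 note: 0% = DMSO wells with no growth and 100% = 10 µM 1-NA-PP1 with full growth; RAM network block rescues cells from 5-FOA so hits raise OD615 growth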); details: S. cerevisiae dse1pr::URA3 5-FOA growth, OD615, 2 d; at 10 µM; stronger effect = higher value; strain carries analog-sensitive mutant Cbk1 kinase
[7] = RAM signaling pathway blockade in yeast – S. cerevisiae, Pdr1DBD-CYC8 efflux-inhibited sensitized strain, primary screen (AID 1298);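 note: 0% = DMSO untreated cells without growth and 100% = 10 µM 1-NA-PP1 full growth; higher means more yeast growth rescued from 5-FOA killing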; details: S. cerevisiae cbk1-as DSE1-URA3 strain, 5-FOA growth OD615, 2 d; at 50 µM; stronger effect = higher value

CC(C)Sc1nc2c(cnn2-c2ccc(F)cc2)c(=O)[nH]1
inactive: growth inhibition [1] -8.33% | growth inhibition [2] -1.79% | viability increase [3] -3.72% | viability [4] 90.7% | viability [5] 97.3% | inhibition [6] 0.795% | RAM network inhibition [7] 3.54%

Cc1ccccc1NC(=O)CCn1c(=O)oc2ccccc21
inactive: growth inhibition [1] -3.42% | growth inhibition [2] -26.5% | viability increase [3] -1.87% | viability [4] 101% | viability [5] 91.3% | inhibition [6] 1.54% | RAM network inhibition [7] 3.96%

O=C(CSc1nc2cc(Cl)ccc2s1)c1ccco1
inactive: growth inhibition [1] -10.9% | growth inhibition [2] 11.2% | viability increase [3] -4.44% | viability [4] 95% | viability [5] 93.8% | inhibition [6] -0.07% | RAM network inhibition [7] -1.19%

CCCCn1c(CN2CCN(C(=O)c3ccco3)CC2)nc2c1c(=O)n(C)c(=O)n2C
inactive: growth inhibition [1] -3.45% | growth inhibition [2] -7.47% | viability increase [3] -4.33% | viability [4] 101% | viability [5] 98% | inhibition [6] 0.905% | RAM network inhibition [7] 2.15%

Cn1c(=O)oc2cc(S(=O)(=O)Nc3ccc(Cl)cc3F)ccc21
inactive: growth inhibition [1] -9.48% | growth inhibition [2] -19.3% | viability increase [3] 2.12% | viability [4] 105% | viability [5] 92.7% | inhibition [6] 0.53% | RAM network inhibition [7] 9.07%

O=S(=O)(c1cc(Cl)ccc1Cl)N1CCN(Cc2ccc3c(c2)OCO3)CC1
inactive: growth inhibition [1] -18.5% | growth inhibition [2] -8.86% | viability increase [3] 0.21% | viability [4] 94.8% | viability [5] 83.7% | inhibition [6] 0.37% | RAM network inhibition [7] 2.23%

Cc1noc(NS(=O)(=O)c2ccc(NC(=O)CSc3nc4c(cc3C#N)CCCC4)cc2)c1C
inactive: growth inhibition [1] 2.36% | growth inhibition [2] 3.98% | viability increase [3] 0.62% | viability [4] 109% | viability [5] 101% | inhibition [6] 2.52% | RAM network inhibition [7] 2.9%

CCC(C)Sc1nnc(Cc2cc(=O)[nH]c(=O)[nH]2)n1-c1ccc(OC)cc1 (stereo not drawn)
inactive: growth inhibition [1] 5.64% | growth inhibition [2] -6.83% | viability increase [3] -0.09% | viability [4] 104% | viability [5] 102% | inhibition [6] 0.295% | RAM network inhibition [7] 2.22%

COc1ccc(NC(=O)Nc2c(C)n(C)n(-c3ccccc3)c2=O)cc1
inactive: growth inhibition [1] 1.73% | growth inhibition [2] 2.85% | viability increase [3] -2.06% | viability [4] 103% | viability [5] 97.9% | inhibition [6] 0.655% | RAM network inhibition [7] 1.34%

O=C1CCC(=O)N1CNc1cccnc1
inactive: growth inhibition [1] -7.25% | growth inhibition [2] -12.2% | viability increase [3] -0.41% | viability [4] 95.3% | viability [5] 103% | inhibition [6] 0.34% | RAM network inhibition [7] 5.5%

Cc1cc(C)cc(NC(=O)CSc2nc3c(c(=O)n2C)SC(C)C3)c1 (stereo not drawn)
inactive: growth inhibition [1] -2.6% | growth inhibition [2] 2.95% | viability increase [3] -2.79% | viability [4] 89.3% | viability [5] 92% | inhibition [6] 2.04% | RAM network inhibition [7] 6.37%

Cc1cccc(NC(=O)CC2SC(=NC3CCCCC3)NC2=O)c1 (stereo not drawn)
inactive: growth inhibition [1] -5.5% | growth inhibition [2] -21.6% | viability increase [3] 0.92% | viability [4] 99.2% | viability [5] 94.9% | inhibition [6] 0.415% | RAM network inhibition [7] 4.77%

COC(=O)c1nc2cc(C)ccn2c1F
inactive: growth inhibition [1] 0.67% | growth inhibition [2] 0.595% | viability increase [3] -1.42% | viability [4] 105% | viability [5] 94.3% | inhibition [6] 2.7% | RAM network inhibition [7] 0.79%

O=C(CCn1c(=O)oc2ccccc21)NCc1ccc2c(c1)OCO2
inactive: growth inhibition [1] -11.4% | growth inhibition [2] -19.9% | viability increase [3] -2.85% | viability [4] 100% | viability [5] 91.3% | inhibition [6] 2.35% | RAM network inhibition [7] 6.04%

CC1(C(=O)NC2CCCCC2)CCC(=O)N1Cc1cccnc1 (stereo not drawn)
inactive: growth inhibition [1] -8.59% | growth inhibition [2] -7.4% | viability increase [3] -0.54% | viability [4] 102% | viability [5] 104% | inhibition [6] 0.95% | RAM network inhibition [7] 0.89%

O=C(COc1ccccc1)Nc1nnc(-c2ccc(Cl)s2)o1
inactive: growth inhibition [1] -2.75% | growth inhibition [2] 8.75% | viability increase [3] -1.36% | viability [4] 109% | viability [5] 100% | inhibition [6] 2.67% | RAM network inhibition [7] 1.52%

CCCCOC(=O)Nc1sc2c(c1C(=O)OC)CCC2
inactive: growth inhibition [1] -6.32% | growth inhibition [2] 6.97% | viability increase [3] -2.72% | viability [4] 96.2% | viability [5] 92.4% | inhibition [6] 0.325% | RAM network inhibition [7] 8.11%

O=C(CSc1nnc2sc3ccccc3n12)NCc1ccc2c(c1)OCO2
inactive: growth inhibition [1] 1.77% | growth inhibition [2] 20.7% | viability increase [3] -1.52% | viability [4] 104% | viability [5] 101% | inhibition [6] 0.245% | RAM network inhibition [7] 4.54%

CCCCS(=O)CC(COCc1ccccc1)OC(=O)CSc1nc(C)cc(C)n1 (stereo not drawn)
inactive: growth inhibition [1] -8.16% | growth inhibition [2] -22% | viability increase [3] -1.32% | viability [4] 97.6% | viability [5] 94.7% | inhibition [6] 0.95% | RAM network inhibition [7] 3.07%

Cn1cc(SCC(=O)NCc2ccc3c(c2)OCO3)c2ccccc21
inactive: growth inhibition [1] 4.09% | growth inhibition [2] -1.53% | viability increase [3] -4.24% | viability [4] 98.3% | viability [5] 95.1% | inhibition [6] 1.17% | RAM network inhibition [7] 4.4%

CCOc1ccccc1NC(=O)CN1C(=O)COc2ccc(Cl)cc21
inactive: growth inhibition [1] -16.8% | growth inhibition [2] -11.8% | viability increase [3] -1.27% | viability [4] 91.7% | viability [5] 84.2% | inhibition [6] 4.02% | RAM network inhibition [7] 5.69%

CCCC(C(=O)N1CCOCC1)N1C(=O)C2C3C=CC(C3)C2C1=O (stereo not drawn)
inactive: growth inhibition [1] -8.63% | growth inhibition [2] 3.61% | viability increase [3] 0.84% | viability [4] 99% | viability [5] 99% | inhibition [6] 0.215% | RAM network inhibition [7] -0.83%

Cc1ccc(S(=O)(=O)N(C)Cc2nc(-c3ccc(Br)cc3)no2)cc1
inactive: growth inhibition [1] -3.27% | growth inhibition [2] -0.88% | viability increase [3] 0.27% | viability [4] 89.5% | viability [5] 87.8% | inhibition [6] 2.72% | RAM network inhibition [7] 3.02%

CCCc1nc(N)nc2c1C(=O)CC(C)(C)C2
inactive: growth inhibition [1] -15.1% | growth inhibition [2] 3.37% | viability increase [3] -1.08% | viability [4] 89.4% | viability [5] 87.6% | inhibition [6] 1.54% | RAM network inhibition [7] 0.27%
